According to ChEMBL document CHEMBL4400518, “Synthesis, antimicrobial and cytotoxic activities, and molecular docking studies of N-arylsulfonylindoles containing an aminoguanidine, a semicarbazide, and a thiosemicarbazide moiety” (Eur J Med Chem, 2019):
Converted amounts (≈) assume the structure as drawn.

Experiments:
Type in all cases: functional
[1] = tested on: Escherichia coli; test: Antibacterial activity against Escherichia coli CMCC 44568 measured after 24 hrs by ELISA; details: CMCC 44568, 24 h
Method in brief: (§1)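 Broth microdilution MIC. Mid-log bacteria in MHB or TSB diluted 1000-fold, inoculated at 10^5 CFU/mL. Compounds added from DMSO stocks; final DMSO at most 0.05%. Incubation 24 h at 37 °C. Growth read as absorbance at 630 nm. MIC taken as the lowest concentration giving complete growth inhibition. Three independent experiments.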

[2] = tested on: Pseudomonas aeruginosa; test: Antibacterial activity against Pseudomonas aeruginosa CMCC 10104 measured after 24 hrs by ELISA; details: CMCC 10104, 24 h; method in brief: as §1
[3] = tested on: Pseudomonas aeruginosa; test: Antibacterial activity against Pseudomonas aeruginosa CMCC 27853 measured after 24 hrs by ELISA; details: CMCC 27853, 24 h; method in brief: as §1
[4] = tested on: Enterococcus faecalis; test: Antibacterial activity against Enterococcus faecalis CMCC 29212 measured after 24 hrs by ELISA; details: CMCC 29212, 24 h; method in brief: as §1
[5] = tested on: Bacillus subtilis; test: Antibacterial activity against Bacillus subtilis CMCC 63501 measured after 24 hrs by ELISA; details: CMCC 63501, 24 h; method in brief: as §1
[6] = tested on: Escherichia coli; test: Antibacterial activity against Escherichia coli CMCC 25922 measured after 24 hrs by ELISA; details: CMCC 25922, 24 h; method in brief: as §1
[7] = tested on: Streptococcus pyogenes; test: Antibacterial activity against Streptococcus pyogenes CMCC 32067 measured after 24 hrs by ELISA; details: CMCC 32067, 24 h; method in brief: as §1
[8] = tested on: Streptococcus pneumoniae; test: Antibacterial activity against Streptococcus pneumoniae CMCC 31968 measured after 24 hrs by ELISA; details: CMCC 31968, 24 h
[9] = tested on: Staphylococcus aureus; test: Antibacterial activity against Staphylococcus aureus CMCC(B) 26003 measured after 24 hrs by ELISA; details: CMCC(B) 26003, 24 h; method in brief: as §1
[10] = tested on: Staphylococcus aureus; test: Antibacterial activity against Staphylococcus aureus CMCC 25923 measured after 24 hrs by ELISA; details: CMCC 25923, 24 h; method in brief: as §1

Row | Structure (SMILES) | MIC [1] [µM] | MIC [2] [µM] | MIC [3] [µM] | MIC [4] [µM] | MIC [5] [µM] | MIC [6] [µM] | MIC [7] [µM] | MIC [8] [µM] | MIC [9] [µM] | MIC [10] [µM]
1 | CC/C(=N/NC(=N)N)c1cn(S(=O)(=O)c2ccc(C)cc2)c2ccccc12 | 20.9 (≈ 8.01 µg/mL) | > 334 | 334 (≈ 128 µg/mL) | 20.9 (≈ 8.01 µg/mL) | 10.4 (≈ 4 µg/mL) | 20.9 (≈ 8.01 µg/mL) | 5.22 (≈ 2 µg/mL) | 83.5 (≈ 32 µg/mL) | 5.22 (≈ 2 µg/mL) | 10.4 (≈ 4 µg/mL)
2 | Cc1ccc(S(=O)(=O)n2cc(/C=N\NC(N)=S)c3cc(Br)ccc32)cc1 | > 284 | > 284 | > 284 | > 284 | > 284 | > 284 | > 284 | > 284 | 284 (≈ 128 µg/mL) | > 284
3 | NC(=O)N/N=C\c1cn(S(=O)(=O)c2ccccc2)c2ccccc12 | > 374 | > 374 | > 374 | > 374 | 93.6 (≈ 32 µg/mL) | > 374 | > 374 | > 374 | 93.6 (≈ 32 µg/mL) | 93.6 (≈ 32 µg/mL)
4 | C/C(=N/NC(N)=O)c1cn(S(=O)(=O)c2ccc(C)cc2)c2ccc(Br)cc12 | > 286 | > 286 | > 286 | > 286 | 8.93 (≈ 4.01 µg/mL) | > 286 | > 286 | > 286 | 286 (≈ 128 µg/mL) | > 286
5 | Cc1ccc(S(=O)(=O)n2cc(/C=N\NC(N)=S)c3ccccc32)cc1 | > 343 | > 343 | 343 (≈ 128 µg/mL) | > 343 | > 343 | > 343 | > 343 | > 343 | 343 (≈ 128 µg/mL) | > 343
6 | CC/C(=N/NC(N)=O)c1cn(S(=O)(=O)c2ccc(C)cc2)c2ccccc12 | > 333 | > 333 | > 333 | > 333 | 333 (≈ 128 µg/mL) | > 333 | > 333 | > 333 | 333 (≈ 128 µg/mL) | 83.3 (≈ 32 µg/mL)
7 | C/C(=N/NC(N)=S)c1cn(S(=O)(=O)c2ccc(C)cc2)c2ccccc12 | 332 (≈ 128 µg/mL) | > 332 | 332 (≈ 128 µg/mL) | 332 (≈ 128 µg/mL) | 166 (≈ 64.1 µg/mL) | 332 (≈ 128 µg/mL) | > 332 | > 332 | 332 (≈ 128 µg/mL) | 332 (≈ 128 µg/mL)
8 | NC(=S)N/N=C\c1cn(S(=O)(=O)c2ccccc2)c2ccc(Br)cc12 | > 294 | > 294 | > 294 | > 294 | > 294 | > 294 | > 294 | > 294 | 294 (≈ 128 µg/mL) | > 294
9 | Cc1ccc(S(=O)(=O)n2cc(/C=N\NC(N)=O)c3cc(Br)ccc32)cc1 | > 295 | > 295 | > 295 | > 295 | 9.22 (≈ 4.01 µg/mL) | > 295 | > 295 | > 295 | 295 (≈ 128 µg/mL) | > 295
10 | C/C(=N/NC(N)=O)c1cn(S(=O)(=O)c2ccc(C)cc2)c2ccccc12 | > 346 | > 346 | > 346 | > 346 | 346 (≈ 128 µg/mL) | > 346 | > 346 | > 346 | 346 (≈ 128 µg/mL) | > 346
11 | CC/C(=N/NC(=N)N)c1cn(S(=O)(=O)c2ccccc2)c2ccccc12 | 43.4 (≈ 16 µg/mL) | 43.4 (≈ 16 µg/mL) | 173 (≈ 64.1 µg/mL) | 43.4 (≈ 16 µg/mL) | > 347 | 43.4 (≈ 16 µg/mL) | 10.8 (≈ 4 µg/mL) | 10.8 (≈ 4 µg/mL) | 21.7 (≈ 8.01 µg/mL) | 21.7 (≈ 8.01 µg/mL)
12 | CC/C(=N/NC(N)=O)c1cn(S(=O)(=O)c2ccc(C)cc2)c2ccc(Br)cc12 | > 277 | > 277 | > 277 | > 277 | > 277 | > 277 | > 277 | > 277 | > 277 | > 277
13 | C/C(=N/NC(N)=S)c1cn(S(=O)(=O)c2ccccc2)c2ccccc12 | 344 (≈ 128 µg/mL) | > 344 | 344 (≈ 128 µg/mL) | > 344 | 172 (≈ 64.1 µg/mL) | 344 (≈ 128 µg/mL) | > 344 | > 344 | 344 (≈ 128 µg/mL) | 344 (≈ 128 µg/mL)
14 | CC/C(=N/NC(N)=S)c1cn(S(=O)(=O)c2ccc(C)cc2)c2ccc(Br)cc12 | 268 (≈ 128 µg/mL) | > 268 | > 268 | > 268 | > 268 | 268 (≈ 128 µg/mL) | > 268 | > 268 | 134 (≈ 64.2 µg/mL) | 268 (≈ 128 µg/mL)
